Assay results collected from several papers.
Lines come from different studies, so protocols differ. ≈ marks a conversion by molar mass, not a printed value.

SMILES | target or system | assay | system | conditions | endpoint | value
O=C1O[C@H]([C@@H](O)CO)C(O)=C1O |  | ABTS scavenging |  |  | IC50 | 4.24 µg/mL
C[C@@H]1[C@H](O)[C@@H](C)/C=C/C=C/C=C/C=C/C=C/C=C/C=C/[C@H](O[C@@H]2O[C@H](C)[C@@H](O)[C@H](N)[C@@H]2O)C[C@@H]2O[C@](O)(C[C@@H](O)C[C@@H](O)[C@H](O)CC[C@@H](O)C[C@@H](O)CC(=O)O[C@H]1C)C[C@H](O)[C@H]2C(=O)O | Leishmania donovani | parasite growth, imaging | THP-1 | 20 nM, intracellular, amastigote | inhibition | 7%
O=C1O[C@H]([C@@H](O)CO)C(O)=C1O |  | ABTS scavenging |  | 10 min, dark | IC50 | 16.4 µM
CS(=O)(=O)NCCC(=O)Nc1ccccc1/N=c1\cc(-c2ccc3nc(N)oc3c2)oc2ccccc12 | A549 | cell growth or viability, CCK-8 |  | 1 µM | inhibition | -5.4%
CN1CCN(S(=O)(=O)c2ccc(-c3ccc4nncc(Nc5ncc(Cl)cn5)c4c3)cc2)CC1 | Leishmania donovani | parasite growth |  | intracellular, amastigote | EC50 | 0.035 µg/mL (≈ 0.0706 µM)
CCCCC[C@H](O)/C=C/[C@@H]1[C@@H](C/C=C\CCCC(=O)O)[C@@H](O)C[C@H]1O | Leishmania donovani | parasite growth, resazurin |  | 72 h, promastigote | IC50 | > 100 µM
CCCCCCCCCC1NCCc2cc(O)c(O)cc21 (centres unmarked) |  | ABTS scavenging |  | 10 min, dark | IC50 | 57.3 µM
CCCCCCCCCCCCCCCCOP(=O)([O-])OCC[N+](C)(C)C | Leishmania donovani | parasite growth | THP-1 | 40 µM, intracellular, amastigote | inhibition | 100%
Oc1cc2c(cc1O)C(Cc1ccccc1)NCC2 (centres unmarked) |  | ABTS scavenging |  | 10 min, dark | IC50 | 8.14 µM
NC(=O)C1CCCN1C(=O)Nc1ccccc1/N=c1\cc(-c2ccc3c(c2)OCCO3)oc2cc(F)ccc12 (centres unmarked) | A549 | cell growth or viability, CCK-8 |  | 1 µM | inhibition | -1.31%
O=C(O)CCC(=O)OCCN(Cc1ccc(Oc2ccc([N+](=O)[O-])cc2)cc1)C(=O)C(Cl)Cl | Leishmania donovani | parasite growth, resazurin |  | 72 h, promastigote | IC50 | 2.68 µM
c1ccc(Oc2ccc(Nc3c4c(nc5ccccc35)CCC4)cc2)cc1 | Leishmania donovani | parasite growth, resazurin |  | promastigote | IC50 | 0.6 µM
CCCCCCCCCCC1NCCc2cc(O)c(O)cc21 (centres unmarked) |  | ABTS scavenging |  | 10 min, dark | IC50 | 69.9 µM
O=C1O[C@H]([C@@H](O)CO)C(O)=C1O |  | ABTS scavenging |  | 20 min | IC50 | 54.5 µg/mL
COc1cc(C2NCCc3cc(O)c(O)cc32)ccc1O (centres unmarked) |  | ABTS scavenging |  | 10 min, dark | IC50 | 14 µM
CCOc1ccc(Nc2c3c(nc4ccccc24)CCC3)cc1 | Leishmania donovani | parasite growth | THP-1 | intracellular, amastigote | IC50 | 0.592 µM
CCCCCCCCCCCCCCCCCCOc1ccccc1CC(=O)OCC[N+]1(C)CCCCC1 | NCI-H522 | cell growth or viability, SRB |  | 10 µM | inhibition | 66.7%
